Bioassay records: PubChem, The Scripps Research Institute Molecular Screening Center
Hits are enriched below; roughly 3.4% of the tested compounds scored in any of these assays.
CHRM1 agonist – human M1 muscarinic receptor agonism; P11229; CHO-K1 hM1, Fluo-8 calcium fluorescence, agonist mode; 0% DMSO, 100% acetylcholine EC100; activation, % at 3 µM; 0.33% of 360,000 active;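 active = activation above the run's mean compound activation plus 3 SD, cut at about 16% in these data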;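 note: peak over basal fluorescence ratio within a 140 s kinetic read after compound addition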
Target sequence (P11229 whole entry, looked up): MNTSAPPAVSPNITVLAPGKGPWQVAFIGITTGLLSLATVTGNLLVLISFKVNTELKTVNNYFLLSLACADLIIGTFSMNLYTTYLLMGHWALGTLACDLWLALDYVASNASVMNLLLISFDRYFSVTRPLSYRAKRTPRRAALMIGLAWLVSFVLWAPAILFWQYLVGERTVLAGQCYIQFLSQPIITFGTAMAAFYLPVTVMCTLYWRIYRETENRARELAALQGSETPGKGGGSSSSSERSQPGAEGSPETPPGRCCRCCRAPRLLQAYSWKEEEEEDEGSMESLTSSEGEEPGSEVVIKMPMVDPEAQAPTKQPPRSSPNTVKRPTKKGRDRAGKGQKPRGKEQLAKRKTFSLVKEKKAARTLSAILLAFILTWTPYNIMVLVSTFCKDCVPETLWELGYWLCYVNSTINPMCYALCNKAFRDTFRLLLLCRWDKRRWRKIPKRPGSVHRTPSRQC
TAAR1 agonist – human TAAR1 agonism; CHO RD-HGA16 TAAR1, Fluo-8 calcium fluorescence; vehicle wells 0%, saturating PEA agonist 100%; Q96RJ0; 0.99% of 360,000 active; activation, % at 3 µM;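 active = activation above the mean activation of all test compounds in the run plus 3 SD, cut at about 38% in these data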
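Test system: RD-HGA16 (CHO) cells co-expressing Gα16 and hTAAR1; dosing: one-point dosing at 3 µM (nominal); timing: 17-24 h seeding, 75 min 37 °C dye, 30 min RT; signal: kinetic Fluo-8 calcium fluorescence; read-out basis: % activation relative to PEA EC100 response; controls: DMSO and PEA EC100; replicates: n 1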
CHRM1 PAM – positive allosteric modulators of human M1 muscarinic receptor | 0.088% of 360,000 active | CHO-K1 hM1, Fluo-8 calcium fluorescence, ACh EC20; 0% = ACh EC20, 100% = maximal ACh | P11229 | AID 588819 | activation, % at 3 µM; in the data active = activation above about 19%, passing the limit was not always enough
CHRM1 antagonist – human CHRM1 antagonism; CHO-K1 hM1, Fluo-8 calcium fluorescence, ACh EC80 antagonist; AID 588852; 1.3% of 360,000 active; inhibition, % at 3 µM;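 active = percent inhibition above its own plate's cutoff, namely the mean of that plate's compound wells plus 3 SD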;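 note: peak over basal fluorescence ratio during 140 s after agonist addition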
TAAR1 antagonist – antagonists of human TAAR1; AID 624466; CHO RD-HGA16 TAAR1, Fluo-8 calcium fluorescence, antagonist; inhibition, % at 3 µM; Q96RJ0; 1.5% of 360,000 active;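 active = inhibition above a per-plate cutoff, the mean inhibition of test compounds on that plate plus 3 SD, cut at about 49% in these data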
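Assay system: CHO-derived RD-HGA16 cells stably expressing human TAAR1 plus Gα16. Timing: 140 s kinetic read after compound, 140 s after agonist. Technique: kinetic Fluo-8 calcium fluorescence measurement. Measure: % inhibition of agonist calcium response.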
TAAR1 nonsel count – counter-screen for TAAR1 antagonists: nonselective antagonists | 77% of 2,400 active | inhibition, % at 3 µM | AID 651780 | counterscreen cell line, calcium fluorescence, antagonist mode | shares compounds with TAAR1 antagonist; in the data active = inhibition above about 22%;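 note: CHO-Ga16 host cells stimulated with ATP at an EC80 level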
TAAR1 ant conf – confirmation of human TAAR1 antagonists; TAAR1-expressing cells, fluorescence antagonist read-out; 40% of 2,400 active; inhibition, % at 3 µM; shares compounds with TAAR1 antagonist; in the data active = inhibition above about 49%;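 note: CHO-Ga16 host cells challenged with agonist PEA near its EC80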
Ga16 ag counter – counter-screen for TAAR1 antagonists: nonselective Ga16 agonists | shares compounds with TAAR1 antagonist | activation, % at 3 µM | Ga16-expressing cells, calcium fluorescence, agonist counterscreen | AID 651953 | 18% of 2,400 active; in the data active = activation above about 12%
TAAR1 ag counter – activates human TAAR1 in antagonist counter-screen; hTAAR1 cell line, fluorescence activation, agonist mode; activation, % at 3 µM; shares compounds with TAAR1 antagonist; 2% of 2,400 active; in the data active = activation above about 37%;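 note: CHO cells stably expressing TAAR1 with calcium dye readout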
Each line names hits and unclear results; the compound was inactive in the other large screens (follow-up assays come after a bar, where shown).

COc1cccc(-c2ncn(CCc3ccccc3OC)c2CC(C)C)c1	TAAR1 antagonist 62.1 (no result: CHRM1 agonist, CHRM1 PAM, CHRM1 antagonist) | TAAR1 nonsel count 39.0 | TAAR1 ant conf 49.3 | Ga16 ag counter inactive | TAAR1 ag counter 38.0
Cc1cccc(-n2cc(-c3ccccc3)c3c(N4CCOCC4)ncnc32)c1	CHRM1 antagonist 37.9, TAAR1 antagonist 59.6 | TAAR1 nonsel count 26.6 | TAAR1 ant conf inactive | Ga16 ag counter inactive | TAAR1 ag counter inactive
O=C(CSc1n[nH]c(Cc2ccccc2)n1)Nc1ccccc1Br	none
CC(C)(C)NC(=O)CSc1nc2ccc(NC(=O)CSc3nnnn3Cc3ccccc3)cc2s1	CHRM1 antagonist 19, TAAR1 antagonist 49 | TAAR1 nonsel count 36 | TAAR1 ant conf inactive | Ga16 ag counter inactive | TAAR1 ag counter inactive
CN(CC(=O)Nc1ccc(Cl)c(C(F)(F)F)c1)C(=O)c1cc(-c2ccncc2)nc2ccccc12	TAAR1 antagonist 50 | TAAR1 nonsel count 33 | TAAR1 ant conf 53 | Ga16 ag counter inactive | TAAR1 ag counter inactive
O=C(O)C(=Cc1ccc([N+](=O)[O-])cc1)c1ccccc1	none (no result: CHRM1 agonist, CHRM1 PAM, CHRM1 antagonist)
O=C(CN1CCN(CC(=O)c2ccccc2)CC1)c1ccccc1	none
CCO[C@@H]1OC(C(=O)NCc2ccccc2)=C[C@H](c2coc3ccccc3c2=O)[C@H]1CCCO	TAAR1 antagonist 50 | TAAR1 nonsel count inactive | TAAR1 ant conf inactive | Ga16 ag counter inactive | TAAR1 ag counter inactive
N=c1sccn1CC(=O)N1N=C(c2ccc(Cl)cc2)CC1c1ccco1 (stereo unspecified)	TAAR1 antagonist 53 | TAAR1 nonsel count inactive | TAAR1 ant conf inactive | Ga16 ag counter 13 | TAAR1 ag counter inactive
CC1CC1c1ccc(/C=C(\C#N)C(=O)Nc2ccc(Cl)cc2)o1 (stereo unspecified)	TAAR1 antagonist 52 | TAAR1 nonsel count inactive | TAAR1 ant conf inactive | Ga16 ag counter inactive | TAAR1 ag counter inactive
Cc1ccc(-c2nc3cccnc3s2)cc1NS(=O)(=O)c1ccc2c(c1)OCCO2	TAAR1 antagonist 59 | TAAR1 nonsel count 30 | TAAR1 ant conf inactive | Ga16 ag counter inactive | TAAR1 ag counter inactive
CCN1CCN(C(c2cccnc2)c2c(NC(=O)c3ccco3)sc(C)c2C)CC1 (stereo unspecified)	none
O=C1Nc2ccccc2-n2nnnc2C1N1CCc2ccccc2C1 (stereo unspecified)	none (no result: CHRM1 agonist, CHRM1 PAM, CHRM1 antagonist)
O=C1c2ccccc2C(c2nnnn2Cc2ccccc2)N1CCc1ccccc1F (stereo unspecified)	TAAR1 antagonist 67.6 (no result: CHRM1 agonist, CHRM1 PAM, CHRM1 antagonist) | TAAR1 nonsel count 28.9 | TAAR1 ant conf 50.9 | Ga16 ag counter inactive | TAAR1 ag counter inactive
Cc1ccc(S(=O)(=O)N2[C@@H](c3ccc(Br)cc3)C(C(=O)O)=CC[C@H]2c2ccc(Cl)cc2)cc1	TAAR1 antagonist 68 | TAAR1 nonsel count inactive | TAAR1 ant conf 51 | Ga16 ag counter inactive | TAAR1 ag counter inactive
Cc1cc(Br)ccc1NS(=O)(=O)c1c(C)[nH]c(=O)[nH]c1=O	none
Cc1ccc(C)c(CN2C(=O)c3ccccc3S(=O)c3ccc(C(=O)NCCCN4CCCC4)cc32)c1 (stereo unspecified)	none
O=C(O)CCCC(=O)NCCc1cccc(Cl)c1	none
Cc1cccc(C)c1NC(=O)CCCCCC1NC(=O)NC1C (stereo unspecified)	none
CC1CCc2[nH]c3ccc(C(=O)N(C)CC(=O)Nc4ccccc4Cl)cc3c2C1 (stereo unspecified)	none
C[C@H](CO)N1C[C@H](C)[C@@H](CN(C)S(C)(=O)=O)Oc2ccc(NC(=O)Cn3cnnn3)cc2C1=O	none
Cc1ccc(-n2nnnc2SCC(=O)Nc2ccc(N3CCN(C)CC3)cc2)c(C)c1	none
C[C@@H]1CN([C@@H](C)CO)C(=O)CCCn2cc(nn2)CO[C@H]1CN(C)C(=O)c1ccncc1	none (no result: CHRM1 agonist, CHRM1 PAM, CHRM1 antagonist)
CCCNC(=O)Cn1c(=O)/c(=C/c2ccc(-c3cccc([N+](=O)[O-])c3)o2)s/c1=C\C(=O)C(C)(C)C	none
